# ChEMBL document CHEMBL1212902, “Efficient synthesis and biological evaluation of demethyl geranylgeranoic acid derivatives” (Bioorg Med Chem, 2010)
# Active and inactive are the calls of the source. The calls are words filed in the database; no cut-off is given here.
# Tests used:
# [1] = molecular target: T1, Cellular retinoic acid-binding protein 2 (Rattus norvegicus) (UniProt P51673); experiment: Transcriptional activation of rat CRABP2 expressed in human MG63 cells coexpressing RXRE at 1 uM after 48 hrs; type: cell-based; conditions: MG-63
# T1 sequence (whole entry): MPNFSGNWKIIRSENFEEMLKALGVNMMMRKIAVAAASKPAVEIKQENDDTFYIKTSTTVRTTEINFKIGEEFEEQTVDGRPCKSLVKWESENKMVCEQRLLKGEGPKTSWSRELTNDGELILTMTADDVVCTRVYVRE
# Procedure, shortened: (§1)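 MG-63 cells were seeded at 2 × 10^5/well, then transfected using Tfx-50 with an SV40-Luc pGL3 reporter plus pRL-CMV. Cells were treated at 10^-6 M for 2 days. Luciferase was normalised to Renilla and reported as fold versus ethanol control, from at least three repeats with SEM.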
# [2] = molecular target: T2, Retinoic acid receptor beta (Homo sapiens) (UniProt P10826); experiment: Transcriptional activation of human RARbeta expressed in human MG63 cells coexpressing RARE at 1 uM after 48 hrs by luciferase reporter gene assay; type: cell-based; conditions: MG-63; procedure, shortened: as §1
# T2 sequence (whole entry): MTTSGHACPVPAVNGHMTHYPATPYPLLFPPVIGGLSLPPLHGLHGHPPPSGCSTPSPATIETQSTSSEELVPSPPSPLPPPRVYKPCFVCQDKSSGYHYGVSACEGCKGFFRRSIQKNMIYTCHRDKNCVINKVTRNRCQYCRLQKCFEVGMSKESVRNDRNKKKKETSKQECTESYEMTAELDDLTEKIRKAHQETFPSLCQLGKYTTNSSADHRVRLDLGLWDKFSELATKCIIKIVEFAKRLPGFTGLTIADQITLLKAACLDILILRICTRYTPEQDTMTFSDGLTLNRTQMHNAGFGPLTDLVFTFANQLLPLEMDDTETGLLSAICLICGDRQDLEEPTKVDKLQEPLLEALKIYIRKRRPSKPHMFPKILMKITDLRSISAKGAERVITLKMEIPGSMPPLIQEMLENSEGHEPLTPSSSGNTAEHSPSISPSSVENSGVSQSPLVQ
# HL-60 [3] = experiment: Induction of cell differentiation in human HL60 cells assessed as differentiation in to granulocytes; type: functional, cell-based
# HL-60 [4] = experiment: Induction of apoptosis in human HL60 cells after 24 hrs; type: functional, cell-based; conditions: in the assay text read “after 3 days” for “after 24 hrs”
# Procedure, shortened: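 HL-60 cells were seeded at 10^5 cells/well in RPMI-1640 and treated at 10^-6–10^-4 M. They were propidium iodide-stained and analysed by flow cytometry for cell cycle. Apoptosis is expressed as percent dead cells relative to the total untreated cell count, shown as mean with SEM.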
# [5] = molecular target: T3, Retinoic acid receptor RXR-alpha (Homo sapiens) (UniProt P19793); experiment: Transcriptional activation of Gal4-tagged human RXRalpha expressed in human MG63 cells at 1 uM after 48 hrs; type: cell-based; conditions: MG-63
# T3 sequence (whole entry): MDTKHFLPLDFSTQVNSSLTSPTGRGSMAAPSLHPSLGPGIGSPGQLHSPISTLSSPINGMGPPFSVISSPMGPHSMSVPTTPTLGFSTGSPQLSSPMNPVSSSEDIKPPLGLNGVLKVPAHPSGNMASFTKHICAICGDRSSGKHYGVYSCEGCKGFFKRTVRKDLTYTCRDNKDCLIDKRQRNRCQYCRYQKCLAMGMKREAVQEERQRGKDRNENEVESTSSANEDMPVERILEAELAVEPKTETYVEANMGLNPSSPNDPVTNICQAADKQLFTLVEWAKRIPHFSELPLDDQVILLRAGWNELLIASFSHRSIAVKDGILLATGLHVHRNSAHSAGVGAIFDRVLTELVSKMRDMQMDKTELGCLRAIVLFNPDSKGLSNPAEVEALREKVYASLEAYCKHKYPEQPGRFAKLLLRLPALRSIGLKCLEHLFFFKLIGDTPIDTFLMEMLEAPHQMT
# Procedure, shortened: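 Human osteosarcoma MG-63 cells in DMEM with 10% charcoal-stripped FCS were seeded at 2 × 10^5/well the day before transfection. They were cotransfected with human RXR fused to the GAL4 DNA-binding domain, a GAL4-site luciferase reporter and a pRL-CMV control. Cells were then exposed at 10^-6 M for 48 h. Firefly luciferase was normalised to Renilla and expressed as fold over ethanol vehicle, from three experiments with SEM.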
# HL-60 [6] = experiment: Antiproliferative activity against human HL60 cells after 24 hrs; type: functional, cell-based
# HL-60 [7] = experiment: Cell cycle arrest in human HL60 cells assessed as accumulation at G0/G1 phase at 25 uM after 24 hrs by flow cytometry; type: functional, cell-based
# Procedure, shortened: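 HL-60 cells grown in RPMI-1640 with 10% charcoal-stripped FCS and kanamycin at 37 °C in 5% CO2. Cells were exposed at 2.5 × 10^-5 M for 24 h, stained with propidium iodide at 4 °C for 20 min and analysed on a 488 nm flow cytometer. The percentage of cells in G0/G1 is given relative to untreated cells.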
Activity [1],Activity [2],Activity [5],Compound,Activity (HL-60 [3]),Activity (HL-60 [4]),Activity (HL-60 [6]),Activity (HL-60 [7])
inactive,Active,–,CC(C)=CCC/C(C)=C/CC/C=C/CC/C(C)=C/C(=O)O,–,–,–,–
inactive,Active,Active,CC(C)=CCC/C(C)=C/CC/C(C)=C/CC/C=C/C(=O)O,Active,Active,Active,Active
inactive,Active,–,CC(C)=CCC/C=C/CC/C(C)=C/CC/C(C)=C/C(=O)O,–,–,–,–
inactive,Active,–,C/C=C/CC/C(C)=C/CC/C(C)=C/CC/C(C)=C/C(=O)O,–,–,–,–
